Series [1] concerns BXPC-3. In words: Antiproliferative activity against human BxPC3 cells after 48 hrs by CCK8 assay. The note with it: BXPC-3, 48 h. In kind it is functional, cell-based. The gist of the method: (§1)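 Cells seeded at 6 × 10^3 cells/well and left 12 h at 37 °C, 5% CO2. Medium then replaced with serial compound dilutions, bortezomib as positive control. After 48 h, CCK-8 added for 4 h and absorbance read at 450 nm. Three repeats; IC50 from normalized nonlinear regression of inhibition curves.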

In series [2] the test system is SK-OV-3. In words: Antiproliferative activity against human SKOV3 cells after 48 hrs by CCK8 assay. Format: functional, cell-based. The note with it: SK-OV-3, 48 h. The gist of the method: as §1
The subject of series [3] is HCT-116. The series is described as follows: Antiproliferative activity against human HCT116 cells after 48 hrs by CCK8 assay. Format: functional, cell-based. As to conditions: HCT-116, 48 h. The gist of the method: as §1
The test system of series [4] is A549. The series is described as follows: Antiproliferative activity against human A549 cells after 48 hrs by CCK8 assay. In kind it is functional, cell-based. The note with it: A549, 48 h. An outline of the steps: as §1
The test system of series [5] is AGS. The series is described as follows: Antiproliferative activity against human AGS cells after 48 hrs by CCK8 assay. Format: functional, cell-based. The gist of the method:
as §1

For series [6], the system named is K562. The series is described as follows: Antiproliferative activity against human K562 cells after 48 hrs by CCK8 assay. The note with it: K562, 48 h. Format: functional, cell-based. The gist of the method:
as §1

Series [7] is described as follows: Hemolytic activity against rabbit erythrocytes assessed as hemolysis at 100 uM measured after 1 hr. In kind it is ADME, cell-based, Oryctolagus cuniculus, Erythrocyte. The note with it: read-out: Activity. An outline of the steps: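 Rabbit erythrocytes pelleted at 3000 rpm for 10 min, washed twice and resuspended in PBS. Mixed 1:1 with 200 μM compound solution in PBS, 1 h at 37 °C. PBS served as 0% and 1% Triton X-100 as 100% hemolysis. After centrifugation, supernatant hemoglobin read at 540 nm; % hemolysis calculated relative to the Triton and PBS controls.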

The nature of series [8]: Antiproliferative activity against human LO2 cells after 48 hrs by CCK8 assay. Format: cell-based, L02. The note with it: read-out: LC50.
A short description of series [9]: Antiproliferative activity against HUVEC after 48 hrs by CCK8 assay. As to conditions: human, read-out: LC50. Format: cell-based.
Series [10] is described as follows: Antiproliferative activity against HEK293T cells after 48 hrs by CCK8 assay. Format: cell-based, HEK-293T. The note with it: human, read-out: LC50.
Series [11] has as its target T1, NEDD8 activating enzyme (Homo sapiens) (UniProt Q8TBC4+Q13564). In words: Inhibition of NAE in human AGS cells assessed as reduction in Ubc12-NEDD8 conjugation level at 10 to 90 uM after 24 hrs by Western blot analysis. In kind it is cell-based.
The target in series [12] is T1, NEDD8 activating enzyme (Homo sapiens). The series is described as follows: Inhibition of NAE-mediated CRL neddylation in human AGS cells assessed as increase in NRF2 level after 24 hrs by Western blot analysis. In kind it is cell-based. An outline of the steps: (§2)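 AGS cells given 2, 4, 6, 8 or 10 μM compound or 0.1% DMSO for 24 h, washed in ice-cold PBS and lysed in RIPA on ice. Equal protein loads run by SDS-PAGE: non-reducing for NEDD8/SUMO/Ub conjugates, reducing for p27, NRF2, CDT1 and cleaved caspase-3. Blotted to PVDF with primary antibody overnight at 4 °C and HRP secondary, ECL detection, densitometry. Three repeats.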

Series [13] shares this target. In words: Inhibition of NAE in human AGS cells assessed as reduction in Uba3-NEDD8 conjugation level at 10 to 90 uM after 24 hrs by Western blot analysis. Format: cell-based.
The target is the same in series [14]. The series is described as follows: Inhibition of NAE-mediated CRL neddylation in human AGS cells assessed as increase in CDT1 level after 24 hrs by Western blot analysis. Format: cell-based. The gist of the method:
as §2

Series [15] shares this target. In words: Inhibition of NAE in human AGS cells assessed as reduction in Cullins-NEDD8 conjugation level at 10 to 90 uM after 24 hrs by Western blot analysis. In kind it is cell-based.
Series [16] shares this target. In words: Inhibition of NAE-mediated CRL neddylation in human AGS cells assessed as increase in p27 level after 24 hrs by Western blot analysis. In kind it is cell-based. An outline of the steps: as §2

Activity calls are given as the source filed them. The rule behind the calls is not given here.

For the compound `O=c1cc(-c2c[nH]nn2)c2ccc(N3CCC(NCCc4ccccc4)CC3)cc2o1`, the IC50 in [1], in series [2], in series [3], in series [4], in [5] and in series [6] was over 30 µM throughout.
In the case of `NS(=O)(=O)OC[C@@H]1C[C@@H](n2ccc3c(N[C@@H]4CCc5ccccc54)ncnc32)C[C@@H]1O`, the hemolysis at 1 h, 100 µM in series [7] was 5.8%. Further, the CC50 at 48 h turned out to be 9.01 µM in series [8], 4.79 µM in [9] and 6.17 µM in series [10].
Regarding `CC(C)C[C@H](NC(=O)[C@H](Cc1ccccc1)NC(=O)c1cnccn1)B(O)O` [BORTEZOMIB], the figures for the CC50 at 48 h in [8], in [9] and in series [10] were 0.398 µM, 0.018 µM and 0.016 µM, respectively.
As to `Clc1ccc(CCNC2CCN(Cc3ccccc3)CC2)c(Cl)c1`, the 50% inhibitory concentration (IC50) in series [1] came to 12.4 µM; in series [2] it was 9.26 µM; in series [3], 10.6 µM; in [4], 5.55 µM; in [5] it was 9.92 µM; in [6], 5.51 µM.
As for `Cc1cc(-c2cc(=O)oc3cc(N4CCC(NCCc5ccccc5)CC4)ccc23)ccc1C(F)(F)F`, the IC50 was 7.67 µM in [1]; 5.94 µM in series [2]; 6 µM in [3]; 3.09 µM in series [4]; 1.39 µM in series [5]; 3.29 µM in series [6].
On to `O=c1cc(C#Cc2cccnc2)c2ccc(N3CCC(NCCc4ccccc4)CC3)cc2o1`, for which the hemolysis at 1 h, 100 µM in series [7] was under 10%. Besides, the IC50 was determined as 4.33 µM in series [1]; 7.7 µM in series [2]; 2.69 µM in series [3]; 3.35 µM in series [4]; 1.66 µM in series [5]; 3.3 µM in series [6].
For `Cc1ccc(-c2cc(=O)oc3cc(N4CCC(NCCc5ccccc5)CC4)ccc23)cc1C`, the half-inhibitory concentration (IC50) in series [1] worked out at 8.44 µM; in series [2] it was 6.42 µM; in series [3] it was 5.82 µM; in series [4], 3.77 µM; in [5], 1.89 µM; in series [6], 3.26 µM.
Take `O=c1cc(-c2cnc(O)nc2O)c2ccc(N3CCC(NCCc4ccccc4)CC3)cc2o1`: the inhibition result in series [11], in series [12], in [13], in [14], in series [15] and in series [16] was “inactive” each time. Moreover, the IC50 in [1], in series [2], in series [3], in [4], in series [5] and in series [6] was over 30 µM in each case.
`O=c1cc(C#CC2(O)CCCCC2)c2ccc(N3CCC(NCCc4ccccc4)CC3)cc2o1`: the IC50 in series [1] stood at 2.01 µM; in [2], 4.35 µM; in [3], 2.79 µM; in series [4], 2.48 µM; in series [5], 1.71 µM; in series [6] it was 2.63 µM.
Regarding `O=c1cc(C#Cc2cccc(Cl)c2)c2ccc(N3CCC(NCCc4ccccc4)CC3)cc2o1`, in series [7], the hemolysis at 1 h, 100 µM is under 10%. Further, the concentration for half-maximal inhibition (IC50) in series [1] amounted to 1.33 µM; in series [2] it was 7.5 µM; in [3] it was 4.27 µM; in series [4], 3.1 µM; in series [5], 1.42 µM; in series [6] it was 1.32 µM.
With `O=c1cc(-c2ccc(Oc3ccccc3)cc2)c2ccc(N3CCC(NCCc4ccccc4)CC3)cc2o1`, the IC50 in series [1] amounted to 2.82 µM; in [2], 3.22 µM; in series [3], 6.11 µM; in series [4] it was 3.83 µM; in [5], 1.26 µM; in series [6], 1.53 µM.
With `O=c1cc(C#CC2CCCCC2)c2ccc(N3CCC(NCCc4ccccc4)CC3)cc2o1`, the IC50 turned out to be 4.08 µM in [1]; 4.17 µM in [2]; 2.81 µM in [3]; 2.99 µM in series [4]; 1.13 µM in series [5]; 1.17 µM in series [6].
